Measurements reported in ChEMBL document CHEMBL1156077, “Piperazinyl-glutamate-pyrimidines as potent P2Y12 antagonists for inhibition of platelet aggregation” (Bioorg Med Chem Lett, 2009).

Assays:
[1] = target: T1, P2Y purinoceptor 12 (Homo sapiens, UniProt Q9H244); experiment: Binding affinity at human recombinant P2Y12 receptor expressed in CHO cells by radioligand binding assay; format: cell-based
Outline: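 Washed membranes from CHO cells transfected with synthetic human P2Y12 gene. Compounds as 7-point threefold dilutions, triplicate, 1 h at room temperature. Nonspecific binding defined with 300 nM 2-MeSADP. Filtered, washed with ice-cold Tris pH 7.4. Single-site fit; IC50 converted to Ki by Cheng–Prusoff, geometric mean of n≥2.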

[2] = target: T1, P2Y purinoceptor 12; experiment: Ratio of compound IC50 to thienopyrimidine IC50 for P2Y12 receptor in human platelet rich plasma assessed as inhibition of ADP-induced platelet aggregation by light transmission aggregometry
Outline: (§1)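 Human platelet-rich plasma was pre-incubated 5 min at 37 °C with compound across seven concentrations (10 down to 0.156). Aggregation was started with ADP (20, final) and followed by light transmission at 626 nm for 15 min at 37 °C. Duplicate concentration-response data were read at the 15-min end-point. IC50 was divided by the IC50 of the thienopyrimidine reference run on the same plate.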

[3] = target: T1, P2Y purinoceptor 12; experiment: Ratio of compound IC50 to AZD-6140 IC50 for P2Y12 receptor in human platelet rich plasma assessed as inhibition of ADP-induced platelet aggregation by light transmission aggregometry
Outline: as §1, with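 “AZD-6140” for “the thienopyrimidine reference”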

[4] = Selectivity for human P2Y12 receptor over P2Y13
[5] = Selectivity for human P2Y12 receptor over P2Y1

T1 sequence (Q9H244 whole entry): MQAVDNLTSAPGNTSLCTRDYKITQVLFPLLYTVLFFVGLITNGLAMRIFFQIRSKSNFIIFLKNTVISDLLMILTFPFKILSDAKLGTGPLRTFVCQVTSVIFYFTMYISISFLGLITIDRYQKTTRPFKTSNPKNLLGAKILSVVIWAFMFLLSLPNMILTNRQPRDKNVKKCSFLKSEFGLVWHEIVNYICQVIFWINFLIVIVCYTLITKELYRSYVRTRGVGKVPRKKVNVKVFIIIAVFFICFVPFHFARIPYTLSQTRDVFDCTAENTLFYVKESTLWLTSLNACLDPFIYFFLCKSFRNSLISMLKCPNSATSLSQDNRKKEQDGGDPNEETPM

Ki [1] [nM]	Ratio IC50 [2]	Ratio IC50 [3]	fold change (FC) [4]	fold change (FC) [5]	SMILES
0.9	0.2	1.2	> 340	> 340	CCCCCOC(=O)N1CCN(C(=O)[C@H](CCC(=O)O)NC(=O)c2cc(N3CCC(CC(=O)NC)CC3)nc(-c3ccccc3)n2)CC1
3.6	0.5	1.8	> 340	> 340	CCCCCOC(=O)N1CCN(C(=O)[C@H](CCC(=O)O)NC(=O)c2nc(-c3ccccc3)cc(N3CCC(C(=O)N4CCCC4)CC3)n2)CC1
2.1	0.2	1.5	> 340	> 340	CCCCCOC(=O)N1CCN(C(=O)[C@H](CCC(=O)O)NC(=O)c2cc(N3CCN(CC(=O)N4CCCC4)CC3)nc(-c3ccccc3)n2)CC1
3	0.4	1.9	> 340	> 340	CCCCCOC(=O)N1CCN(C(=O)[C@H](CCC(=O)O)NC(=O)c2nc(-c3ccccc3)cc(N3CCC(CCN)CC3)n2)CC1
8.1			> 340	> 340	CCCCCOC(=O)N1CCN(C(=O)[C@H](CCC(=O)O)NC(=O)c2nc(-c3ccccc3)cc(N3CCC(COCCOC)CC3)n2)CC1
31	1.7	8.5	> 340	> 340	CCCCCOC(=O)N1CCN(C(=O)[C@H](CCC(=O)O)NC(=O)c2nc(OCC3CCNCC3)cc(-c3ccccc3)n2)CC1
1.2	0.2	0.8	> 340	> 340	CCCCCOC(=O)N1CCN(C(=O)[C@H](CCC(=O)O)NC(=O)c2cc(N3CCN(C(N)=O)CC3)nc(-c3ccccc3)n2)CC1
11			> 340	> 340	CCCCCOC(=O)N1CCN(C(=O)[C@H](CCC(=O)O)NC(=O)c2nc(-c3ccccc3)cc(N3CCOCC3)n2)CC1
2.2	0.1	0.7	> 340	> 340	CCCCCOC(=O)N1CCN(C(=O)[C@H](CCC(=O)O)NC(=O)c2cc(N3CCC(CNCC)CC3)nc(-c3ccccc3)n2)CC1
22	1.1	6	> 340	> 340	CCCCCOC(=O)N1CCN(C(=O)[C@H](CCC(=O)O)NC(=O)c2nc(-c3ccccc3)cc(N3CCNCC3)n2)CC1
12	1	3.7	> 340	> 340	CCCCOC(=O)N1CCN(C(=O)[C@H](CCC(=O)O)NC(=O)c2cc(OCCOC)nc(-c3ccccc3)n2)CC1
0.92	0.2	1.1	> 340	> 340	CCCCCOC(=O)N1CCN(C(=O)[C@H](CCC(=O)O)NC(=O)c2cc(N3CCC(CC(=O)N4CCC4)CC3)nc(-c3ccccc3)n2)CC1
2.8	1.4	8.3	> 340	> 340	CCCCCOC(=O)N1CCN(C(=O)[C@H](CCC(=O)O)NC(=O)c2cc(OCCCN3CCOCC3)nc(-c3ccccc3)n2)CC1
3.6	0.4	1.5	> 340	> 340	CCCCCOC(=O)N1CCN(C(=O)[C@H](CCC(=O)O)NC(=O)c2nc(-c3ccccc3)cc(N3CCC(C(=O)N(CC)CC)CC3)n2)CC1
11	1.2	6.6	> 340	> 340	CCCCCOC(=O)N1CCN(C(=O)[C@H](CCC(=O)O)NC(=O)c2nc(OCCCN3CCOCC3)cc(-c3ccccc3)n2)CC1
5.9	0.8	3.9	> 340	> 340	CCCCCOC(=O)N1CCN(C(=O)[C@H](CCC(=O)O)NC(=O)c2nc(-c3ccccc3)cc(N3CCC(N4CCOCC4)CC3)n2)CC1
2.6	0.1	0.5	> 340	> 340	CCCCCOC(=O)N1CCN(C(=O)[C@H](CCC(=O)O)NC(=O)c2cc(N3CCN(CC(=O)N(C)C)CC3)nc(-c3ccccc3)n2)CC1
5	0.5	1.6	> 340	> 340	CCCCCOC(=O)N1CCN(C(=O)[C@H](CCC(=O)O)NC(=O)c2cc(N3CCC(OC)CC3)nc(-c3ccccc3)n2)CC1
7.1	1.2	5.3	> 340	> 340	CCCCCOC(=O)N1CCN(C(=O)[C@H](CCC(=O)O)NC(=O)c2nc(-c3ccccc3)cc(N3CCC(OCCOC)CC3)n2)CC1

Ki [1] [nM]	Ratio IC50 [2]	Ratio IC50 [3]	fold change (FC) [4]	fold change (FC) [5]	SMILES
1.2	1	3.4	> 340	> 340	CCCCCOC(=O)N1CCN(C(=O)[C@H](CCC(=O)O)NC(=O)c2cc(N3CC(OCC)C3)nc(-c3ccccc3)n2)CC1
1	2	7.9	> 340	> 340	CCCCCOC(=O)N1CCN(C(=O)[C@H](CCC(=O)O)NC(=O)c2cc(N3CCOCC3)nc(-c3ccccc3)n2)CC1
9.4	0.9	3.5	> 340	> 340	CCCCCOC(=O)N1CCN(C(=O)[C@H](CCC(=O)O)NC(=O)c2cc(NC3CCN(C(C)C)CC3)nc(-c3ccccc3)n2)CC1
1.3	0.2	1.1	> 340	> 340	CCCCOC(=O)N1CCN(C(=O)[C@H](CCC(=O)O)NC(=O)c2cc(N3CCC(N4CCOCC4)CC3)nc(-c3ccccc3)n2)CC1
1.2	1.2	8.8	> 340	> 340	CCCCCOC(=O)N1CCN(C(=O)[C@H](CCC(=O)O)NC(=O)c2cc(OCCOC)nc(-c3ccccc3)n2)CC1
14			> 340	> 340	CCCCCOC(=O)N1CCN(C(=O)[C@H](CCC(=O)O)NC(=O)c2nc(-c3ccccc3)cc(N3CCN(C(=O)N(C)C)CC3)n2)CC1
2.5	0.8	4.6	> 340	> 340	CCCCCOC(=O)N1CCN(C(=O)[C@H](CCC(=O)O)NC(=O)c2cc(N3CC(O)C3)nc(-c3ccccc3)n2)CC1
123			> 340	> 340	CCCCOC(=O)N1CCN(C(=O)[C@H](CCC(=O)O)NC(=O)c2cc(OC(CC)C(=O)N(CC)CC)nc(-c3ccccc3)n2)CC1 (stereo not given in full)
184			> 340	> 340	CCCCCOC(=O)N1CCN(C(=O)[C@H](CCC(=O)O)NC(=O)c2nc(OCCN(CC)CC)cc(-c3ccccc3)n2)CC1
1.2			> 340	> 340	CCCCCOC(=O)N1CCN(C(=O)[C@H](CCC(=O)O)NC(=O)c2nc(OCCOC)cc(-c3ccccc3)n2)CC1
35			> 340	> 340	CCCCCOC(=O)N1CCN(C(=O)[C@H](CCC(=O)O)NC(=O)c2nc(NC3CCN(C(C)C)CC3)cc(-c3ccccc3)n2)CC1
7.4			> 340	> 340	CCCCCOC(=O)N1CCN(C(=O)[C@H](CCC(=O)O)NC(=O)c2nc(-c3ccccc3)cc(N3CCC(OC)CC3)n2)CC1
7.5			> 340	> 340	CCCCCOC(=O)N1CCN(C(=O)[C@H](CCC(=O)O)NC(=O)c2cc(N3CCC(C)CC3)nc(-c3ccccc3)n2)CC1
8.4			> 340	> 340	CCCCCOC(=O)N1CCN(C(=O)[C@H](CCC(=O)O)NC(=O)c2nc(-c3ccccc3)cc(N3CCC(CCOC)CC3)n2)CC1
19			> 340	> 340	CCCCCOC(=O)N1CCN(C(=O)[C@H](CCC(=O)O)NC(=O)c2nc(NCC3CCNC3)cc(-c3ccccc3)n2)CC1 (stereo not given in full)
38			> 340	> 340	CCCCCOC(=O)N1CCN(C(=O)[C@H](CCC(=O)O)NC(=O)c2nc(NCCCN(C)C)cc(-c3ccccc3)n2)CC1
5.2			> 340	> 340	CCCCCOC(=O)N1CCN(C(=O)[C@H](CCC(=O)O)NC(=O)c2nc(NCCOC)cc(-c3ccccc3)n2)CC1
10			> 340	> 340	CCCCCOC(=O)N1CCN(C(=O)[C@H](CCC(=O)O)NC(=O)c2nc(-c3ccccc3)cc(N3CCC(OCCO)CC3)n2)CC1
1.7	0.2	0.8			CCCCOC(=O)N1CCN(C(=O)[C@H](CCC(=O)O)NC(=O)c2cc(N3CCC(N4CCCC4)CC3)nc(-c3ccccc3)n2)CC1
